Measurements published in ChEMBL document CHEMBL3108741 (J Med Chem, 2014).
Activity calls are given as the source filed them.

How the values were obtained:
Xenopus laevis [1] = assay: Anesthetic effect on prelimb-bud stage Xenopus laevis tadpole assessed as loss of swimming reflex after 3 hrs; format: functional, organism-based
Xenopus laevis [2] = assay: Anesthetic effect on prelimb-bud stage Xenopus laevis tadpole assessed as loss of righting reflex after 3 hrs; format: functional, organism-based
Rattus norvegicus [3] = organism: Rattus norvegicus; assay: Positive allosteric modulation of rat alpha1beta2gamma2L GABAA receptor expressed in Xenopus laevis oocytes assessed as potentiation of GABA-induced chloride current elicitation by two-electrode voltage clamp technique relative to control; format: cell-based
Rattus norvegicus [4] = organism: Rattus norvegicus; assay: […] of rat alpha1beta2gamma2L GABAA receptor expressed in Xenopus laevis oocytes assessed as chloride current elicitation at 10 uM by two-electrode voltage clamp technique relative to GABA; format: cell-based
How it was run: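 Rat α1β2γ2L GABAA receptors expressed in Xenopus oocytes, at least four oocytes. Direct current gated by 10 μM compound without GABA, expressed as the ratio of compound-only current to current evoked by 2 μM GABA; mean ± SEM.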

Rattus norvegicus [5] = organism: Rattus norvegicus; assay: Positive allosteric modulation of rat alpha1beta2gamma2L GABAA receptor expressed in Xenopus laevis oocytes assessed as potentiation of GABA-induced chloride current elicitation at 10 uM by two-electrode voltage clamp technique relative to control; format: cell-based
Rattus norvegicus [6] = organism: Rattus norvegicus; assay: Positive allosteric modulation of rat alpha1beta2gamma2L GABAA receptor expressed in Xenopus laevis oocytes assessed as potentiation of GABA-induced chloride current elicitation at 1 uM by two-electrode voltage clamp technique relative to control; format: cell-based
Rattus norvegicus [7] = organism: Rattus norvegicus; assay: Positive allosteric modulation of rat alpha1beta2gamma2L GABAA receptor expressed in Xenopus laevis oocytes assessed as potentiation of GABA-induced chloride current elicitation at 0.1 uM by two-electrode voltage clamp technique relative to control; format: cell-based
[8] = Displacement of [35S]TBPS from rat picrotoxin binding site of GABAA receptor after 2 hrs by scintillation counting analysis
How it was run: (§1)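 [35S]TBPS binding inhibition; duplicate experiments each run in triplicate, mean ± SEM. Highest concentration tested 30 μM; IC50 from fitted binding curve, with maximal displacement noted where inhibition was partial.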

[9] = Lipophilicity, log P of the compound; format: physicochemical; settings: octanol/water
Xenopus laevis [10] = assay: Anesthetic effect on prelimb-bud stage Xenopus laevis tadpole assessed as loss of swimming reflex at 10 uM after 3 hrs; format: functional, organism-based
Xenopus laevis [11] = assay: Anesthetic effect on prelimb-bud stage Xenopus laevis tadpole assessed as loss of righting reflex at 10 uM after 3 hrs; format: functional, organism-based
HEK293 [12] = assay: Positive allosteric modulation of wild type rat alpha1beta2gamma2L GABAA receptor expressed in HEK293 cells assessed as longest-lived intracluster closed time at 20 uM by […] relative to control; format: cell-based
HEK293 [13] = assay: Positive allosteric modulation of wild type rat alpha1beta2gamma2L GABAA receptor expressed in HEK293 cells assessed as longest-lived intracluster open time at 20 uM by […] relative to control; format: cell-based
HEK293 [14] = assay: Positive allosteric modulation of wild type rat alpha1beta2gamma2L GABAA receptor expressed in HEK293 cells assessed as OT long at 20 uM by […]; format: cell-based
How it was run: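 Single-channel recording of rat wild-type α1β2γ2L GABAA receptors. Receptors were activated by 50 μM GABA with or without 20 μM compound, in 4-7 patches. Intracluster open-time histograms were fitted to sums of two or three exponentials, and the long open-time component was taken from the fit.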

Rattus norvegicus [15] = organism: Rattus norvegicus; assay: Displacement of [35S]TBPS from rat picrotoxin binding site of GABAA receptor at 30 uM after 2 hrs by scintillation counting analysis; how it was run: as §1
Mus musculus [16] = assay: Anesthetic effect in mouse assessed as recovery of righting reflex at 1 to 8 mg/kg, iv; format: functional; settings: dose mg/kg 1-8
How it was run: (§2)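 Mice, tail vein injection; compound in 22.5% aqueous 2-(hydroxypropyl)-β-cyclodextrin, lower doses by serial dilution of the 8 mg/kg stock with 0.9% saline. Anesthesia scored as loss of righting reflex; duration of LRR recorded at each dose.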

Mus musculus [17] = assay: Anesthetic effect in mouse assessed as recovery of righting reflex at 8 to 16 mg/kg, iv; format: functional; settings: dose mg/kg 8-16
How it was run: (§3)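 Mice were given intravenous tail-vein injections at 8 and 16 mg/kg. The compound was in 22.5% aqueous 2-(hydroxypropyl)-β-cyclodextrin. Anesthesia was defined as loss of righting reflex, and onset, duration and recovery of the reflex were followed.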

Mus musculus [18] = assay: Anesthetic effect in mouse assessed as onset of loss of righting reflex at 1 to 8 mg/kg, iv; format: functional; settings: dose mg/kg 1-8
How it was run: (§4)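 Tail-vein injection in mice, with anesthesia read as loss of righting reflex (LRR): duration, onset and recovery scored. Compounds were dissolved in 22.5% aqueous 2-(hydroxypropyl)-β-cyclodextrin. Lower doses came from serial dilution of the 8 mg/kg solution with 0.9% saline. Doses tested were 1, 2, 4 and 8 mg/kg.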

Mus musculus [19] = assay: Anesthetic effect in mouse assessed as onset of loss of righting reflex at 8 to 16 mg/kg, iv; format: functional; settings: dose mg/kg 8-16; how it was run: as §3
Mus musculus [20] = assay: Anesthetic effect in mouse assessed as duration of loss of righting reflex at 16 mg/kg, iv; format: functional; how it was run: as §2
Mus musculus [21] = assay: Anesthetic effect in mouse assessed as duration of loss of righting reflex at 8 mg/kg, iv; format: functional; how it was run: as §4
HEK293 [22] = assay: Positive allosteric modulation of rat alpha1W245Lbeta2gamma2L GABAA receptor mutant expressed in HEK293 cells assessed as potentiation of GABA-induced chloride current elicitation at 20 uM by […] relative to control; format: cell-based
How it was run: (§5)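 HEK 293 cells expressing wild-type or α1 mutant receptors, whole-cell recording. Peak currents elicited by GABA at 5 μM for wild type or 10 μM for mutants (11–17% of maximal), with or without 20 μM compound. Mean ± S.D., 4–7 cells per receptor–compound combination.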

HEK293 [23] = assay: Positive allosteric modulation of rat alpha1S240Lbeta2gamma2L GABAA receptor mutant expressed in HEK293 cells assessed as potentiation of GABA-induced chloride current elicitation at 20 uM by […] relative to control; format: cell-based; how it was run: as §5
HEK293 [24] = assay: Positive allosteric modulation of rat alpha1Q241Lbeta2gamma2L GABAA receptor mutant expressed in HEK293 cells assessed as potentiation of GABA-induced chloride current elicitation at 20 uM by […] relative to control; format: cell-based; how it was run: as §5
HEK293 [25] = assay: Positive allosteric modulation of wild type rat alpha1beta2gamma2L GABAA receptor expressed in HEK293 cells assessed as potentiation of GABA-induced chloride current elicitation at 20 uM by […] relative to control; format: cell-based; how it was run: as §5
Mus musculus [26] = assay: Anesthetic effect in mouse assessed as duration of loss of righting reflex at 4 mg/kg, iv; format: functional; how it was run: as §4
Mus musculus [27] = assay: Anesthetic effect in mouse assessed as duration of loss of righting reflex at 2 mg/kg, iv; format: functional; how it was run: as §4
Mus musculus [28] = assay: Anesthetic effect in mouse assessed as duration of loss of righting reflex at 1 mg/kg, iv; format: functional, organism-based; set-up: dose 1 mg/kg; how it was run: as §4

| SMILES | EC50 (Xenopus laevis [1]) [nM] | EC50 (Xenopus laevis [2]) [nM] | Activity (Rattus norvegicus [3]) | Ratio (Rattus norvegicus [4]) | Ratio (Rattus norvegicus [5]) | Ratio (Rattus norvegicus [6]) | Ratio (Rattus norvegicus [7]) | IC50 [8] [nM] | logP [9] | Ratio (HEK293 [12]) | Ratio (HEK293 [13]) | TIME (HEK293 [14]) [ms] | further results |
| --- | --- | --- | --- | --- | --- | --- | --- | --- | --- | --- | --- | --- | --- |
| CO[C@H]1C[C@@]2(C)[C@@H](CC[C@H]3[C@@H]4CC(=O)C[C@@]4(C)CC[C@@H]32)C[C@@H]1O | 9290 | 3150 | Dose-dependent effect | 0.01 | 4.48 | 1.23 | 0.92 | 1270 | – | – | – | – | – |
| O=C1C[C@@H]2CC[C@H]3[C@@H](CC[C@@H]4C[C@@H](O)CC[C@H]43)[C@@H]2C1 | – | – | Dose-dependent effect | 0 | 1.65 | 0.76 | 0.8 | 2020 | 2.77 | 0.27 | 0.49 | 11.5 | Activity (Xenopus laevis [10]): inactive; Activity (Xenopus laevis [11]): inactive; inhibition (Rattus norvegicus [15]): 88% |
| C[C@@]12CC[C@H](O)C[C@H]1CC[C@H]1[C@@H]3CC(=O)C[C@@H]3CC[C@@H]12 | – | 3640 | Dose-dependent effect | 0.01 | 3.56 | 1.13 | 0.93 | 1520 | – | 0.21 | 0.53 | 16.1 | Activity (Xenopus laevis [10]): inactive |
| CO[C@@H]1C[C@]2(C)[C@H](CC[C@@H]3[C@@H]2CC[C@@]2(C)C(=O)CC[C@@H]32)C[C@H]1O | > 10000 | 2390 | Dose-dependent effect | -0.01 | 1.53 | 0.93 | 0.93 | 6490 | – | – | – | – | – |
| CO[C@H]1[C@H](O)CC[C@]2(C)[C@H]3CC[C@]4(C)C(=O)CC[C@H]4[C@@H]3CC[C@@H]12 | – | – | Dose-dependent effect | 0.12 | 0.91 | 1.01 | 1.08 | > 30000 | – | – | – | – | Activity (Xenopus laevis [10]): inactive; Activity (Xenopus laevis [11]): inactive; inhibition (Rattus norvegicus [15]): 45% |
| C[C@]12CC[C@H]3[C@@H](CC[C@H]4C[C@H](O)CC[C@@]43C)[C@@H]1CC(=O)C2 | 7540 | 3600 | Dose-dependent effect | -0.02 | 9.98 | 1.38 | 1.01 | 895 | – | – | – | – | – |
| CO[C@H]1[C@H]2CC[C@@H]3[C@H](CC[C@@]4(C)C(=O)CC[C@@H]34)[C@]2(C)CC[C@@H]1O | 2940 | 590 | Dose-dependent effect | 0.05 | 12.2 | 3.67 | 1.21 | 198 | – | – | – | – | – |
| CO[C@H]1[C@H](O)CC[C@]2(C)[C@H]3CC[C@]4(C)CC(=O)C[C@H]4[C@@H]3CC[C@@H]12 | 13500 | 3150 | Dose-dependent effect | 0.02 | 0.69 | 0.72 | 0.88 | 6680 | – | – | – | – | inhibition (Rattus norvegicus [15]): 65% |
| C[C@@]12CC[C@@H]3[C@@H]4CC[C@H](O)C[C@H]4CC[C@H]3[C@@H]1CC(=O)C2 | 5480 | 1160 | Dose-dependent effect | 0.02 | 10.5 | 2.43 | 0.97 | 238 | 3.24 | 0.11 | 0.2 | 9.8 | – |
| CC(=O)[C@H]1CC[C@H]2[C@@H]3CC[C@H]4C[C@H](O)CC[C@]4(C)[C@H]3C(=O)C[C@]12C [ALFAXALONE] | – | – | – | – | – | – | – | – | – | – | – | – | Time (Mus musculus [16]): 1 min; Time (Mus musculus [17]): 1 min; Time (Mus musculus [18]): <30 s; Time (Mus musculus [19]): <30 s; Time (Mus musculus [20]): 4 min |
| CO[C@H]1C[C@@]2(C)[C@@H](CC[C@@H]3[C@@H]2CC[C@]2(C)C(=O)CC[C@@H]32)C[C@@H]1O | > 10000 | 5090 | Dose-dependent effect | 0.08 | 3.39 | 1.04 | 0.84 | 2190 | – | – | – | – | – |
| C[C@@]12CC[C@H]3[C@@H](CC[C@@H]4C[C@@H](O)CC[C@]43C)[C@@H]1CC(=O)C2 | 1730 | 550 | Dose-dependent effect | 0.15 | 34.7 | 7.72 | 1.42 | 81 | 3.71 | 0.05 | 0.57 | 12.4 | Time (Mus musculus [16]): 1 min; Time (Mus musculus [17]): 1 min; Time (Mus musculus [18]): <30 s; Time (Mus musculus [19]): <30 s; Time (Mus musculus [20]): 7 min; Time (Mus musculus [21]): 3 min; Ratio (HEK293 [22]): 1; Ratio (HEK293 [23]): 7.6; Ratio (HEK293 [24]): 1.3; Ratio (HEK293 [25]): 7.8 |
| CC(=O)[C@H]1CC[C@H]2[C@@H]3CC[C@H]4C[C@H](O)CC[C@]4(C)[C@H]3CC[C@]12C [BREXANOLONE] | – | – | Dose-dependent effect | 0.37 | 9.65 | 3.89 | 1.26 | 74 | 4.46 | – | – | – | – |
| CO[C@H]1[C@H]2CC[C@H]3[C@@H]4CC(=O)C[C@]4(C)CC[C@@H]3[C@]2(C)CC[C@@H]1O | 1730 | 340 | Dose-dependent effect | 0.08 | 16 | 6.48 | 1.41 | 83 | 3.19 | 0.06 | 0.53 | 17.7 | Time (Mus musculus [16]): 1 min; Time (Mus musculus [17]): 1 min; Time (Mus musculus [18]): <30 s; Time (Mus musculus [19]): <30 s; Time (Mus musculus [26]): 5 min; Time (Mus musculus [27]): 1 min; Activity (Mus musculus [28]): inactive; Time (Mus musculus [21]): 9 min; Ratio (HEK293 [22]): 0.9; Ratio (HEK293 [23]): 9.4; Ratio (HEK293 [24]): 1.3; Ratio (HEK293 [25]): 9.2 |
| CO[C@@H]1C[C@]2(C)[C@H](CC[C@H]3[C@@H]4CC(=O)C[C@]4(C)CC[C@@H]32)C[C@H]1O | 10300 | 2910 | Dose-dependent effect | 0.01 | 2.95 | 1.03 | 0.91 | 3030 | – | – | – | – | – |
